Reference: ChEMBL document CHEMBL1154352, “Toll-like receptor 7 selective synthetic oligoribonucleotide agonists: synthesis and structure-activity relationship studies” (J Med Chem, 2009)

How the values were obtained:
[1] = Metabolic stability in human serum assessed as full length product remaining after 10 mins by HPLC; format: ADME, cell-free; conditions: read-out: Stability
Procedure, shortened: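 About 0.5 A260 units compound in 1% human serum in PBS, 37 °C; aliquot taken at 10 min, analysed by anion-exchange HPLC for percent intact full-length product.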

[2] = molecular target: T1, Toll-like receptor 8 (Homo sapiens) (UniProt Q9NR97); assay: Activation of human TLR8 expressed in HEK293XL assessed as fold induction of NF-kappaB activity at 50 ug/ml after 18 hrs by reporter gene assay relative to control
T1 sequence (whole entry): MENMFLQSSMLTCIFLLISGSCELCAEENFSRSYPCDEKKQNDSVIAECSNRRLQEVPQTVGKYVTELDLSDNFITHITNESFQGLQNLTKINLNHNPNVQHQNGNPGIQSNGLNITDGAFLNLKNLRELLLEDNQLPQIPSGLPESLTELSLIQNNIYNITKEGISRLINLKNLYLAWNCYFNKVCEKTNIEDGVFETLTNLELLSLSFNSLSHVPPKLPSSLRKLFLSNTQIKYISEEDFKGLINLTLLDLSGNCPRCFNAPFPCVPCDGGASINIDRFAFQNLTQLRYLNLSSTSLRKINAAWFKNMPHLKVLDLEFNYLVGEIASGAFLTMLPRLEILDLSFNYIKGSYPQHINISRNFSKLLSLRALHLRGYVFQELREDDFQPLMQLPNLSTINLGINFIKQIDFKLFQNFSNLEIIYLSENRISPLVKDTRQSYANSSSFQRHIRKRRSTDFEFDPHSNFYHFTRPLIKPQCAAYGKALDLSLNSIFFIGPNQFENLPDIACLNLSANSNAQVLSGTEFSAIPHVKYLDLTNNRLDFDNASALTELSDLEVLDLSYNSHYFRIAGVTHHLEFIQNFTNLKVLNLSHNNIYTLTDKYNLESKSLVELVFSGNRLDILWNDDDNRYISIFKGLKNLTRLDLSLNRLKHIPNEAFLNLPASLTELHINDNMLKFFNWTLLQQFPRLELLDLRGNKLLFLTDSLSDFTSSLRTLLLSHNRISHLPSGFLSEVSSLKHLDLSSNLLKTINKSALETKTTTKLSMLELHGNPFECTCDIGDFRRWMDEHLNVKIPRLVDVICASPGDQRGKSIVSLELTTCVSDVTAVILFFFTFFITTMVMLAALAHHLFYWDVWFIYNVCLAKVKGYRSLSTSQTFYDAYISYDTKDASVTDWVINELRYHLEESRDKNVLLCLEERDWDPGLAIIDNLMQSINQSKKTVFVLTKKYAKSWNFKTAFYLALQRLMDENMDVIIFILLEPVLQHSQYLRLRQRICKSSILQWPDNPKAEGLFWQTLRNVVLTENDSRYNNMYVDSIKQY
Procedure, shortened: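 HEK293 cells stably expressing human TLR7 or TLR8, transiently transfected with SEAP reporter plasmid; medium replaced, SIMRA compounds added, 18 h incubation. Supernatant SEAP measured by QuantiBlue; expressed as fold increase in NF-κB activity over PBS control. Tabulated data at 50 μg/mL, representative of three independent experiments.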

remaining at 10 min [1] [%]	fold change (FC) [2]	SMILES
85	1.5	Nc1ccn([C@@H]2O[C@H](CO)[C@@H](OP(=O)(S)OC[C@H]3O[C@@H](n4ccc(=O)[nH]c4=O)[C@H](O)[C@@H]3OP(=O)(S)OC[C@H]3O[C@@H](n4ccc(=O)[nH]c4=O)[C@H](O)[C@@H]3OP(=O)(S)OC[C@H]3O[C@@H](n4ccc5c(=O)[nH]c(N)nc54)[C@H](O)[C@@H]3OP(=O)(S)OC[C@H]3O[C@@H](n4ccc(=O)[nH]c4=O)[C@H](O)[C@@H]3OP(=O)(S)OC[C@H]3O[C@@H](n4ccc5c(=O)[nH]c(N)nc54)[C@H](O)[C@@H]3OP(=O)(S)OC[C@H]3O[C@@H](n4cnc5c(N)ncnc54)[C@H](O)[C@@H]3OP(=O)(S)OC[C@H]3O[C@@H](n4ccc5c(=O)[nH]c(N)nc54)[C@H](O)[C@@H]3OP(=O)(S)OC[C@H]3O[C@@H](n4ccc(N)nc4=O)[C@H](O)[C@@H]3OP(=O)(S)OC[C@H]3O[C@@H](n4ccc(=O)[nH]c4=O)[C@H](O)[C@@H]3OP(=O)(S)OC[C@H]3O[C@@H](n4ccc(=O)[nH]c4=O)[C@H](O)[C@@H]3OP(=O)(S)OCC(O)COP(=O)(S)O[C@H]3[C@@H](O)[C@H](n4ccc(=O)[nH]c4=O)O[C@@H]3COP(=O)(S)O[C@H]3[C@@H](O)[C@H](n4ccc(=O)[nH]c4=O)O[C@@H]3COP(=O)(S)O[C@H]3[C@@H](O)[C@H](n4ccc(N)nc4=O)O[C@@H]3COP(=O)(S)O[C@H]3[C@@H](O)[C@H](n4ccc5c(=O)[nH]c(N)nc54)O[C@@H]3COP(=O)(S)O[C@H]3[C@@H](O)[C@H](n4cnc5c(N)ncnc54)O[C@@H]3COP(=O)(S)O[C@H]3[C@@H](O)[C@H](n4ccc5c(=O)[nH]c(N)nc54)O[C@@H]3COP(=O)(S)O[C@H]3[C@@H](O)[C@H](n4ccc(=O)[nH]c4=O)O[C@@H]3COP(=O)(S)O[C@H]3[C@@H](O)[C@H](n4ccc5c(=O)[nH]c(N)nc54)O[C@@H]3COP(=O)(S)O[C@H]3[C@@H](O)[C@H](n4ccc(=O)[nH]c4=O)O[C@@H]3COP(=O)(S)O[C@H]3[C@@H](O)[C@H](n4ccc(=O)[nH]c4=O)O[C@@H]3COP(=O)(S)O[C@H]3[C@@H](O)[C@H](n4ccc(N)nc4=O)O[C@@H]3CO)[C@H]2O)c(=O)n1 (stereo partly drawn)
74	2	Nc1ccn([C@@H]2O[C@H](COP(=O)(S)O[C@H]3[C@@H](O)[C@H](n4cnc5c(N)ncnc54)O[C@@H]3CO)[C@@H](OP(=O)(S)OC[C@H]3O[C@@H](n4ccc5c(=O)[nH]c(N)nc54)[C@H](O)[C@@H]3OP(=O)(S)OC[C@H]3O[C@@H](n4ccc(=O)[nH]c4=O)[C@H](O)[C@@H]3OP(=O)(S)OC[C@H]3O[C@@H](n4ccc5c(=O)[nH]c(N)nc54)[C@H](O)[C@@H]3OP(=O)(S)OC[C@H]3O[C@@H](n4cnc5c(N)nc(N)nc54)[C@H](O)[C@@H]3OP(=O)(S)OC[C@H]3O[C@@H](n4cnc5c(N)ncnc54)[C@H](O)[C@@H]3OP(=O)(S)OC[C@H]3O[C@@H](n4ccc5c(=O)[nH]c(N)nc54)[C@H](O)[C@@H]3OP(=O)(S)OC[C@H]3O[C@@H](n4ccc(N)nc4=O)[C@H](O)[C@@H]3OP(=O)(S)OC[C@H]3O[C@@H](n4ccc(=O)[nH]c4=O)[C@H](O)[C@@H]3OP(=O)(S)OC[C@H]3O[C@@H](n4ccc(=O)[nH]c4=O)[C@H](O)[C@@H]3OP(=O)(S)OCC(O)COP(=O)(S)O[C@H]3[C@@H](O)[C@H](n4ccc(=O)[nH]c4=O)O[C@@H]3COP(=O)(S)O[C@H]3[C@@H](O)[C@H](n4ccc(=O)[nH]c4=O)O[C@@H]3COP(=O)(S)O[C@H]3[C@@H](O)[C@H](n4ccc(N)nc4=O)O[C@@H]3COP(=O)(S)O[C@H]3[C@@H](O)[C@H](n4ccc5c(=O)[nH]c(N)nc54)O[C@@H]3COP(=O)(S)O[C@H]3[C@@H](O)[C@H](n4cnc5c(N)nc(N)nc54)O[C@@H]3COP(=O)(S)O[C@H]3[C@@H](O)[C@H](n4cnc5c(N)nc(N)nc54)O[C@@H]3COP(=O)(S)O[C@H]3[C@@H](O)[C@H](n4ccc5c(=O)[nH]c(N)nc54)O[C@@H]3COP(=O)(S)O[C@H]3[C@@H](O)[C@H](n4ccc(=O)[nH]c4=O)O[C@@H]3COP(=O)(S)O[C@H]3[C@@H](O)[C@H](n4ccc5c(=O)[nH]c(N)nc54)O[C@@H]3COP(=O)(S)O[C@H]3[C@@H](O)[C@H](n4ccc(N)nc4=O)O[C@@H]3COP(=O)(S)O[C@H]3[C@@H](O)[C@H](n4cnc5c(N)ncnc54)O[C@@H]3CO)[C@H]2O)c(=O)n1 (stereo partly drawn)
77	1	Nc1ccn([C@@H]2O[C@H](COP(=O)(S)O[C@H]3[C@@H](O)[C@H](n4cnc5c(N)ncnc54)O[C@@H]3COP(=O)(S)O[C@H]3[C@@H](O)[C@H](n4cnc5c(N)ncnc54)O[C@@H]3CO)[C@@H](OP(=O)(S)OC[C@H]3O[C@@H](n4ccc(=O)[nH]c4=O)[C@H](O)[C@@H]3OP(=O)(S)OC[C@H]3O[C@@H](n4ccc5c(=O)[nH]c(N)nc54)[C@H](O)[C@@H]3OP(=O)(S)OC[C@H]3O[C@@H](n4cnc5c(N)ncnc54)[C@H](O)[C@@H]3OP(=O)(S)OC[C@H]3O[C@@H](n4cnc5c(N)ncnc54)[C@H](O)[C@@H]3OP(=O)(S)OC[C@H]3O[C@@H](n4ccc5c(=O)[nH]c(N)nc54)[C@H](O)[C@@H]3OP(=O)(S)OC[C@H]3O[C@@H](n4ccc(N)nc4=O)[C@H](O)[C@@H]3OP(=O)(S)OC[C@H]3O[C@@H](n4ccc(=O)[nH]c4=O)[C@H](O)[C@@H]3OP(=O)(S)OC[C@H]3O[C@@H](n4ccc(=O)[nH]c4=O)[C@H](O)[C@@H]3OP(=O)(S)OCC(O)COP(=O)(S)O[C@H]3[C@@H](O)[C@H](n4ccc(=O)[nH]c4=O)O[C@@H]3COP(=O)(S)O[C@H]3[C@@H](O)[C@H](n4ccc(=O)[nH]c4=O)O[C@@H]3COP(=O)(S)O[C@H]3[C@@H](O)[C@H](n4ccc(N)nc4=O)O[C@@H]3COP(=O)(S)O[C@H]3[C@@H](O)[C@H](n4ccc5c(=O)[nH]c(N)nc54)O[C@@H]3COP(=O)(S)O[C@H]3[C@@H](O)[C@H](n4cnc5c(N)ncnc54)O[C@@H]3COP(=O)(S)O[C@H]3[C@@H](O)[C@H](n4cnc5c(N)ncnc54)O[C@@H]3COP(=O)(S)O[C@H]3[C@@H](O)[C@H](n4ccc5c(=O)[nH]c(N)nc54)O[C@@H]3COP(=O)(S)O[C@H]3[C@@H](O)[C@H](n4ccc(=O)[nH]c4=O)O[C@@H]3COP(=O)(S)O[C@H]3[C@@H](O)[C@H](n4ccc(N)nc4=O)O[C@@H]3COP(=O)(S)O[C@H]3[C@@H](O)[C@H](n4cnc5c(N)ncnc54)O[C@@H]3COP(=O)(S)O[C@H]3[C@@H](O)[C@H](n4cnc5c(N)ncnc54)O[C@@H]3CO)[C@H]2O)c(=O)n1 (stereo partly drawn)
83	0.4	Nc1ccn([C@@H]2O[C@H](COP(=O)(S)O[C@H]3[C@@H](O)[C@H](n4ccc5c(=O)[nH]c(N)nc54)O[C@@H]3CO[C@H]3[C@@H](O)[C@H](n4cnc5c(N)ncnc54)O[C@@H]3COP(=O)(S)O[C@H]3[C@@H](O)[C@H](n4ccc5c(=O)[nH]c(N)nc54)O[C@@H]3COP(=O)(S)O[C@H]3[C@@H](O)[C@H](n4ccc(=O)[nH]c4=O)O[C@@H]3COP(=O)(S)O[C@H]3[C@@H](O)[C@H](n4ccc(N)nc4=O)O[C@@H]3COP(=O)(S)O[C@H]3[C@@H](O)[C@H](n4ccc5c(=O)[nH]c(N)nc54)O[C@@H]3COP(=O)(S)O[C@H]3[C@@H](O)[C@H](n4ccc(=O)[nH]c4=O)O[C@@H]3COP(=O)(S)O[C@H]3[C@@H](O)[C@H](n4ccc(=O)[nH]c4=O)O[C@@H]3CO)[C@@H](OP(=O)(S)OC[C@H]3O[C@@H](n4ccc(=O)[nH]c4=O)[C@H](O)[C@@H]3OP(=O)(S)OC[C@H]3O[C@@H](n4ccc(=O)[nH]c4=O)[C@H](O)[C@@H]3OP(=O)(S)OCC(O)COP(=O)(S)O[C@H]3[C@@H](O)[C@H](n4ccc(=O)[nH]c4=O)O[C@@H]3COP(=O)(S)O[C@H]3[C@@H](O)[C@H](n4ccc(=O)[nH]c4=O)O[C@@H]3COP(=O)(S)O[C@H]3[C@@H](O)[C@H](n4ccc(N)nc4=O)O[C@@H]3COP(=O)(S)O[C@H]3[C@@H](O)[C@H](n4ccc5c(=O)[nH]c(N)nc54)O[C@@H]3CO[C@H]3[C@@H](O)[C@H](n4cnc5c(N)ncnc54)O[C@@H]3COP(=O)(S)O[C@H]3[C@@H](O)[C@H](n4ccc5c(=O)[nH]c(N)nc54)O[C@@H]3COP(=O)(S)O[C@H]3[C@@H](O)[C@H](n4ccc(=O)[nH]c4=O)O[C@@H]3COP(=O)(S)O[C@H]3[C@@H](O)[C@H](n4ccc(N)nc4=O)O[C@@H]3COP(=O)(S)O[C@H]3[C@@H](O)[C@H](n4ccc5c(=O)[nH]c(N)nc54)O[C@@H]3COP(=O)(S)O[C@H]3[C@@H](O)[C@H](n4ccc(=O)[nH]c4=O)O[C@@H]3COP(=O)(S)O[C@H]3[C@@H](O)[C@H](n4ccc(=O)[nH]c4=O)O[C@@H]3CO)[C@H]2O)c(=O)n1 (stereo partly drawn)
